Test results: ChEMBL document CHEMBL2311405, “Synthesis and biological evaluation of indenoisoquinolines that inhibit both tyrosyl-DNA phosphodiesterase I (Tdp1) and topoisomerase I (Top1)” (J Med Chem, 2013)
pIC50: −log10 of the molar value. Activity calls are given as the source filed them. No cut-off for these calls is given here.

test system: OVCAR-3; assay: Growth inhibition of human OVCAR3 cells; type: functional

Compound | GI50 [nM]
COC(=O)C(=O)Nc1ccc2c3c(n(CCCN)c(=O)c2c1)-c1ccccc1C3=O | 4010
CN(C)CCCn1c2c(c3ccc(C#N)cc3c1=O)C(=O)c1ccccc1-2 | 1720
NCCCn1c2c(c3ccc(N)cc3c1=O)C(=O)c1ccccc1-2 | 130
COC(=O)CCCC(=O)Nc1ccc2c3c(n(CCCN)c(=O)c2c1)-c1ccccc1C3=O | 1470
CCOC(=O)CNc1ccc2c3c(n(CCCN)c(=O)c2c1)-c1ccccc1C3=O | 3120
COC(=O)CC(=O)Nc1ccc2c3c(n(CCCN)c(=O)c2c1)-c1ccccc1C3=O | 3220
NCCCn1c2c(c3ccc(NCC(=O)O)cc3c1=O)C(=O)c1ccccc1-2 | 1600

Next, values leading:

GI50 [nM] | Compound
20 | COc1ccc2c(c1)C(=O)c1c-2n(CCCN)c(=O)c2cc(N)ccc12
870 | O=C1c2ccccc2-c2c1c1ccc([N+](=O)[O-])cc1c(=O)n2CCCO
30 | COc1ccc2c(c1)-c1c(c3ccc([N+](=O)[O-])cc3c(=O)n1CCCn1ccnc1)C2=O
1320 | COc1ccc2c(c1)C(=O)c1c-2n(CCCN)c(=O)c2cc(I)ccc12

test system: UACC-62; assay: Growth inhibition of human UACC62 cells; type: functional

Compound | GI50 [nM]
COC(=O)C(=O)Nc1ccc2c3c(n(CCCN)c(=O)c2c1)-c1ccccc1C3=O | 1220
CN(C)CCCn1c2c(c3ccc(C#N)cc3c1=O)C(=O)c1ccccc1-2 | 190
COc1ccc2c(c1)C(=O)c1c-2n(CCCN)c(=O)c2cc(N)ccc12 | 100
NCCCn1c2c(c3ccc(N)cc3c1=O)C(=O)c1ccccc1-2 | 300
COC(=O)CCCC(=O)Nc1ccc2c3c(n(CCCN)c(=O)c2c1)-c1ccccc1C3=O | 1220
O=C1c2ccccc2-c2c1c1ccc([N+](=O)[O-])cc1c(=O)n2CCCO | 310
COc1ccc2c(c1)-c1c(c3ccc([N+](=O)[O-])cc3c(=O)n1CCCn1ccnc1)C2=O | < 10
CCOC(=O)CNc1ccc2c3c(n(CCCN)c(=O)c2c1)-c1ccccc1C3=O | 2250
COC(=O)CC(=O)Nc1ccc2c3c(n(CCCN)c(=O)c2c1)-c1ccccc1C3=O | 1690
COc1ccc2c(c1)C(=O)c1c-2n(CCCN)c(=O)c2cc(I)ccc12 | 140
NCCCn1c2c(c3ccc(NCC(=O)O)cc3c1=O)C(=O)c1ccccc1-2 | 720

target: T1, DNA topoisomerase 1 (Homo sapiens) (UniProt P11387); assay: Inhibition of recombinant Top1 (unknown origin) using 3'-[32P]-end-labeled 117 bp oligonucleotide as substrate assessed as suppression of DNA cleavage at 100 uM by SDS-PAGE analysis
T1 sequence (whole entry): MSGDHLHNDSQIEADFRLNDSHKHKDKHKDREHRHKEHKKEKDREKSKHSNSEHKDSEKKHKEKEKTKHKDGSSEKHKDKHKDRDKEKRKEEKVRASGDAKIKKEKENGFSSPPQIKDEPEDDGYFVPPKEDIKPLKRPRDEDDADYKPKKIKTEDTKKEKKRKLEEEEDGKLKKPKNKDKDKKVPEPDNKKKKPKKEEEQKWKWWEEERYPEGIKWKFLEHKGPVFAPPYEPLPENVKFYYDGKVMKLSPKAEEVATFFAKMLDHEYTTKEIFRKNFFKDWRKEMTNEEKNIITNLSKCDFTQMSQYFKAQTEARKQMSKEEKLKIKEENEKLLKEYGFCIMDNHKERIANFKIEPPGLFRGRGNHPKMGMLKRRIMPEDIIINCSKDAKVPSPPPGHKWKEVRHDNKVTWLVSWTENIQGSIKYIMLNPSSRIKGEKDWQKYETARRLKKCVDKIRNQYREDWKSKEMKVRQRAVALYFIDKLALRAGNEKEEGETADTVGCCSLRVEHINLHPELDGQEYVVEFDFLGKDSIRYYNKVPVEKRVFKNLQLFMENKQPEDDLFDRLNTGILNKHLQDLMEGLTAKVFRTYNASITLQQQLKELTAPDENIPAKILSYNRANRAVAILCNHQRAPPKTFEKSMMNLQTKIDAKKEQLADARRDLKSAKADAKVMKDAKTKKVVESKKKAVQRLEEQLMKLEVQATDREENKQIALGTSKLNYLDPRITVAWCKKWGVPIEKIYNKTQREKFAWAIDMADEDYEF
Procedure, shortened: (§1)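 3′-[32P]-end-labeled 117-bp DNA at 2 nM incubated with recombinant Top1 at 25 °C for 20 min across a range of compound concentrations. Stopped with SDS (0.5% final) plus formamide loading dye, then 20% denaturing PAGE. Dried gels were phosphorimaged.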

inhibition | Compound
inactive | COc1ccc2c(c1)-c1c(c3ccc([N+](=O)[O-])cc3c(=O)n1CCCn1ccnc1)C2=O

test system: HCT-116; assay: Growth inhibition of human HCT116 cells; type: functional

Compound | GI50 [nM]
COC(=O)C(=O)Nc1ccc2c3c(n(CCCN)c(=O)c2c1)-c1ccccc1C3=O | 570
CN(C)CCCn1c2c(c3ccc(C#N)cc3c1=O)C(=O)c1ccccc1-2 | 50
NCCCn1c2c(c3ccc(N)cc3c1=O)C(=O)c1ccccc1-2 | 180
COC(=O)CCCC(=O)Nc1ccc2c3c(n(CCCN)c(=O)c2c1)-c1ccccc1C3=O | 380
CCOC(=O)CNc1ccc2c3c(n(CCCN)c(=O)c2c1)-c1ccccc1C3=O | 440
COC(=O)CC(=O)Nc1ccc2c3c(n(CCCN)c(=O)c2c1)-c1ccccc1C3=O | 540
NCCCn1c2c(c3ccc(NCC(=O)O)cc3c1=O)C(=O)c1ccccc1-2 | 330

More lines, now with the values ahead:

GI50 [nM] | Compound
< 10 | COc1ccc2c(c1)C(=O)c1c-2n(CCCN)c(=O)c2cc(N)ccc12
190 | O=C1c2ccccc2-c2c1c1ccc([N+](=O)[O-])cc1c(=O)n2CCCO
< 10 | COc1ccc2c(c1)-c1c(c3ccc([N+](=O)[O-])cc3c(=O)n1CCCn1ccnc1)C2=O
70 | COc1ccc2c(c1)C(=O)c1c-2n(CCCN)c(=O)c2cc(I)ccc12

target: T1, DNA topoisomerase 1 (Homo sapiens); assay: Inhibition of recombinant Top1 (unknown origin) using 3'-[32P]-end-labeled 117 bp oligonucleotide as substrate after 20 mins by SDS-PAGE analysis relative to 1 uM MJ-3-65

inhibition | Compound
Active | CN(C)CCCn1c2c(c3ccc(C#N)cc3c1=O)C(=O)c1ccccc1-2
Active | O=C1c2ccccc2-c2c1c1ccc([N+](=O)[O-])cc1c(=O)n2CCCO
Active | COc1ccc2c(c1)-c1c(c3ccc([N+](=O)[O-])cc3c(=O)n1CCCn1ccnc1)C2=O

target: Tyrosyl-DNA phosphodiesterase 1 (Homo sapiens, UniProt Q9NUW8); assay: Inhibition of recombinant Tdp1 (unknown origin) using 5'-[32P]-labeled single-stranded DNA oligonucleotide containing 3'-phosphotyrosine as substrate after 15 mins by PAGE analysis
Sequence (Q9NUW8 whole entry): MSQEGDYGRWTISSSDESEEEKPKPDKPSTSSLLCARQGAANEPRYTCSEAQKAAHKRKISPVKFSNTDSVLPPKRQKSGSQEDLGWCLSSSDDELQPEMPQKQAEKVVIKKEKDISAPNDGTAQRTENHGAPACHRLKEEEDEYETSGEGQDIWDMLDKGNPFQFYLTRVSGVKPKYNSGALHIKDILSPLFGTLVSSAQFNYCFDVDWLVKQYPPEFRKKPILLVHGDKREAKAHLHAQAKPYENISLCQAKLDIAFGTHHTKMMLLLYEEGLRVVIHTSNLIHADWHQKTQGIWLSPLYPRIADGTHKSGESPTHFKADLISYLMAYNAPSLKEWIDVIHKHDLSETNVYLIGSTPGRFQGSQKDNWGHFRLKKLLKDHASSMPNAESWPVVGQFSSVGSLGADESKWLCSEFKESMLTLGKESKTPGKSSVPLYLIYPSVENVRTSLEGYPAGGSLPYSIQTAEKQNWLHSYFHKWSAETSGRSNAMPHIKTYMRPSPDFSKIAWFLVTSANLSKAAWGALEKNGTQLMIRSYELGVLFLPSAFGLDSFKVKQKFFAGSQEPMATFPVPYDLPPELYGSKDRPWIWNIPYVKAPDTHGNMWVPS

Compound | pIC50
COC(=O)C(=O)Nc1ccc2c3c(n(CCCN)c(=O)c2c1)-c1ccccc1C3=O | 4.35
COC(=O)CC(=O)Nc1ccc2c3c(n(CCCN)c(=O)c2c1)-c1ccccc1C3=O | 4.74

test system: MDA-MB-435; assay: Growth inhibition of human MDA-MB-435 cells; type: functional

Compound | GI50 [nM]
COC(=O)C(=O)Nc1ccc2c3c(n(CCCN)c(=O)c2c1)-c1ccccc1C3=O | 3360
CN(C)CCCn1c2c(c3ccc(C#N)cc3c1=O)C(=O)c1ccccc1-2 | 620
NCCCn1c2c(c3ccc(N)cc3c1=O)C(=O)c1ccccc1-2 | 230
COC(=O)CCCC(=O)Nc1ccc2c3c(n(CCCN)c(=O)c2c1)-c1ccccc1C3=O | 2050
CCOC(=O)CNc1ccc2c3c(n(CCCN)c(=O)c2c1)-c1ccccc1C3=O | 3050
COC(=O)CC(=O)Nc1ccc2c3c(n(CCCN)c(=O)c2c1)-c1ccccc1C3=O | 2330
NCCCn1c2c(c3ccc(NCC(=O)O)cc3c1=O)C(=O)c1ccccc1-2 | 1140

Now from value to molecule:

GI50 [nM] | Compound
120 | COc1ccc2c(c1)C(=O)c1c-2n(CCCN)c(=O)c2cc(N)ccc12
1970 | O=C1c2ccccc2-c2c1c1ccc([N+](=O)[O-])cc1c(=O)n2CCCO
30 | COc1ccc2c(c1)-c1c(c3ccc([N+](=O)[O-])cc3c(=O)n1CCCn1ccnc1)C2=O
960 | COc1ccc2c(c1)C(=O)c1c-2n(CCCN)c(=O)c2cc(I)ccc12

target: T1, DNA topoisomerase 1 (Homo sapiens); assay: Inhibition of recombinant Top1 (unknown origin) using 3'-[32P]-end-labeled 117 bp oligonucleotide as substrate after 20 mins by SDS-PAGE analysis; procedure, shortened: as §1

inhibition | Compound
inactive | COC(=O)CCCC(=O)Nc1ccc2c3c(n(CCCN)c(=O)c2c1)-c1ccccc1C3=O
inactive | NCCCn1c2c(c3ccc(NCC(=O)O)cc3c1=O)C(=O)c1ccccc1-2

Compound | inhibition
COC(=O)C(=O)Nc1ccc2c3c(n(CCCN)c(=O)c2c1)-c1ccccc1C3=O | inactive

test system: DU-145; assay: Growth inhibition of human DU145 cells; type: functional

Compound | GI50 [nM]
COC(=O)C(=O)Nc1ccc2c3c(n(CCCN)c(=O)c2c1)-c1ccccc1C3=O | 1110
CN(C)CCCn1c2c(c3ccc(C#N)cc3c1=O)C(=O)c1ccccc1-2 | 240
NCCCn1c2c(c3ccc(N)cc3c1=O)C(=O)c1ccccc1-2 | 120
COC(=O)CCCC(=O)Nc1ccc2c3c(n(CCCN)c(=O)c2c1)-c1ccccc1C3=O | 540
CCOC(=O)CNc1ccc2c3c(n(CCCN)c(=O)c2c1)-c1ccccc1C3=O | 1680
COC(=O)CC(=O)Nc1ccc2c3c(n(CCCN)c(=O)c2c1)-c1ccccc1C3=O | 1570
NCCCn1c2c(c3ccc(NCC(=O)O)cc3c1=O)C(=O)c1ccccc1-2 | 1510

Now from value to molecule:

GI50 [nM] | Compound
< 10 | COc1ccc2c(c1)C(=O)c1c-2n(CCCN)c(=O)c2cc(N)ccc12
430 | O=C1c2ccccc2-c2c1c1ccc([N+](=O)[O-])cc1c(=O)n2CCCO
< 10 | COc1ccc2c(c1)-c1c(c3ccc([N+](=O)[O-])cc3c(=O)n1CCCn1ccnc1)C2=O
50 | COc1ccc2c(c1)C(=O)c1c-2n(CCCN)c(=O)c2cc(I)ccc12

test system: SN12C; assay: Growth inhibition of human SN12C cells; type: functional

Compound | GI50 [nM]
COC(=O)C(=O)Nc1ccc2c3c(n(CCCN)c(=O)c2c1)-c1ccccc1C3=O | 2530
CN(C)CCCn1c2c(c3ccc(C#N)cc3c1=O)C(=O)c1ccccc1-2 | 190
COc1ccc2c(c1)C(=O)c1c-2n(CCCN)c(=O)c2cc(N)ccc12 | < 10
NCCCn1c2c(c3ccc(N)cc3c1=O)C(=O)c1ccccc1-2 | 230
COC(=O)CCCC(=O)Nc1ccc2c3c(n(CCCN)c(=O)c2c1)-c1ccccc1C3=O | 1020
O=C1c2ccccc2-c2c1c1ccc([N+](=O)[O-])cc1c(=O)n2CCCO | 470
COc1ccc2c(c1)-c1c(c3ccc([N+](=O)[O-])cc3c(=O)n1CCCn1ccnc1)C2=O | < 10
CCOC(=O)CNc1ccc2c3c(n(CCCN)c(=O)c2c1)-c1ccccc1C3=O | 1750
COC(=O)CC(=O)Nc1ccc2c3c(n(CCCN)c(=O)c2c1)-c1ccccc1C3=O | 1460
COc1ccc2c(c1)C(=O)c1c-2n(CCCN)c(=O)c2cc(I)ccc12 | 50
NCCCn1c2c(c3ccc(NCC(=O)O)cc3c1=O)C(=O)c1ccccc1-2 | 490

test system: SF-539; assay: Growth inhibition of human SF539 cells; type: functional
Procedure, shortened: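 Human cancer cell line panel, compounds tested at concentrations up to 10 μM. GI50 per cell line is the mean of two determinations where a standard error is given, otherwise from one determination.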

Compound | GI50 [nM]
COC(=O)C(=O)Nc1ccc2c3c(n(CCCN)c(=O)c2c1)-c1ccccc1C3=O | 6900
CN(C)CCCn1c2c(c3ccc(C#N)cc3c1=O)C(=O)c1ccccc1-2 | 1120
COc1ccc2c(c1)C(=O)c1c-2n(CCCN)c(=O)c2cc(N)ccc12 | 30
NCCCn1c2c(c3ccc(N)cc3c1=O)C(=O)c1ccccc1-2 | 340
COC(=O)CCCC(=O)Nc1ccc2c3c(n(CCCN)c(=O)c2c1)-c1ccccc1C3=O | 1470
COc1ccc2c(c1)-c1c(c3ccc([N+](=O)[O-])cc3c(=O)n1CCCn1ccnc1)C2=O | < 10
CCOC(=O)CNc1ccc2c3c(n(CCCN)c(=O)c2c1)-c1ccccc1C3=O | 8910
COC(=O)CC(=O)Nc1ccc2c3c(n(CCCN)c(=O)c2c1)-c1ccccc1C3=O | 4030
COc1ccc2c(c1)C(=O)c1c-2n(CCCN)c(=O)c2cc(I)ccc12 | 390
NCCCn1c2c(c3ccc(NCC(=O)O)cc3c1=O)C(=O)c1ccccc1-2 | 1790

test system: HOP-62; assay: Growth inhibition of human HOP62 cells; type: functional

Compound | GI50 [nM]
COC(=O)C(=O)Nc1ccc2c3c(n(CCCN)c(=O)c2c1)-c1ccccc1C3=O | 650
CN(C)CCCn1c2c(c3ccc(C#N)cc3c1=O)C(=O)c1ccccc1-2 | 260
COc1ccc2c(c1)C(=O)c1c-2n(CCCN)c(=O)c2cc(N)ccc12 | < 10
NCCCn1c2c(c3ccc(N)cc3c1=O)C(=O)c1ccccc1-2 | 270
COC(=O)CCCC(=O)Nc1ccc2c3c(n(CCCN)c(=O)c2c1)-c1ccccc1C3=O | 790
COc1ccc2c(c1)-c1c(c3ccc([N+](=O)[O-])cc3c(=O)n1CCCn1ccnc1)C2=O | < 10
CCOC(=O)CNc1ccc2c3c(n(CCCN)c(=O)c2c1)-c1ccccc1C3=O | 930
COC(=O)CC(=O)Nc1ccc2c3c(n(CCCN)c(=O)c2c1)-c1ccccc1C3=O | 1560
COc1ccc2c(c1)C(=O)c1c-2n(CCCN)c(=O)c2cc(I)ccc12 | 140
NCCCn1c2c(c3ccc(NCC(=O)O)cc3c1=O)C(=O)c1ccccc1-2 | 650
